Laboratory results taken from ChEMBL document CHEMBL3621107, “Ring fusion strategy for synthesis and lead optimization of sulfur-substituted anthra[1,2-c][1,2,5]thiadiazole-6,11-dione derivatives as promising scaffold of antitumor agents” (Eur J Med Chem, 2015).

Legend:
[1] = Cytotoxicity against human SV-HUC1 cells assessed as survival rate after 72 hrs by MTT assay; assay type: cell-based; settings: sv-huc1, 72 h
How it was run: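 SV-HUC-1 cells grown in Ham's F-12K with 5% heat-inactivated fetal calf serum, 37 °C, 5% CO2. About 2×10^3 cells/well plated for 24 h, then a range of compound concentrations (DMSO stock diluted into medium; vehicle 0.1% DMSO) for 72 h. MTT added for 3 h at 37 °C; absorbance 570 nm.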

[2] = Cytotoxicity against human WPMY-1cells assessed as survival rate after 72 hrs by MTT assay; assay type: cell-based; settings: wpmy-1, 72 h
How it was run: (§1)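 About 2×10^3 cells/well preincubated 24 h at 37 °C, 5% CO2. Compound freshly dissolved in DMSO, diluted into complete medium and added at various concentrations (vehicle 0.1% DMSO) for 72 h. MTT added for 3 h at 37 °C, absorbance read at 570 nm, survival rate derived.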

[3] = Cytotoxicity against human RWPE1 cells assessed as survival rate after 72 hrs by MTT assay; assay type: cell-based, RWPE-1; settings: rwpe-1, 72 h; how it was run: as §1
[4] = tested on: PC-3; experiment: Cytotoxicity against human PC3 cells after 48 hrs by SRB assay; assay type: functional, cell-based; settings: PC-3, 48 h
How it was run: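 Second-stage NCI-60 panel run by the NCI Developmental Therapeutics Program, covering nine tumour subpanels. Five concentrations were tested: 0.01, 0.1, 1, 10 and 100 μM. Percentage growth at each level was plotted against log10 drug concentration. GI50, TGI and LC50 were read from these dose-response curves. Subpanel MID values were divided into the full-panel MID to give selectivity ratios.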

[5] = tested on: DU-145; experiment: Cytotoxicity against human DU145 cells after 72 hrs by MTT assay; assay type: functional, cell-based; settings: DU-145, 72 h
How it was run: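 DU-145 cells grown in RPMI-1640 with 5% heat-inactivated fetal calf serum at 37 °C, 5% CO2. About 2×10^3 cells per well were seeded and incubated for 24 h. Compounds were dissolved in DMSO freshly and diluted into medium (vehicle 0.1% DMSO), then cells were exposed for 72 h. MTT was added for 3 h at 37 °C and absorbance read at 570 nm.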

Structure (SMILES)	Activity [1]	Activity [2]	Activity [3]	IC50 [4] [µM]	IC50 [5] [µM]
COc1cccc2c1C(=O)c1c(O)c3c(c(O)c1C2=O)C[C@@](O)(C(=O)CO)C[C@@H]3O[C@H]1C[C@H](N)[C@H](O)[C@H](C)O1 [DOXORUBICIN]	Toxic	Toxic	Toxic		
O=C1c2ccccc2C(=O)c2c1cc(SCCc1ccccc1)c1nsnc21				> 15	9.65
CC(C)(C)c1ccc(Sc2cc3c(c4nsnc24)C(=O)c2ccccc2C3=O)cc1				> 15	8.38
CC(C)c1ccccc1Sc1cc2c(c3nsnc13)C(=O)c1ccccc1C2=O				> 15	14.6
CCc1ccccc1Sc1cc2c(c3nsnc13)C(=O)c1ccccc1C2=O				> 15	> 15
O=C1c2ccccc2C(=O)c2c1cc(SCc1ccccc1Cl)c1nsnc21				5.48	6.38
O=C1c2ccccc2C(=O)c2c1cc(Sc1ccc(Br)cc1)c1nsnc21				> 15	13.3
Cc1cccc(Sc2cc3c(c4nsnc24)C(=O)c2ccccc2C3=O)c1				> 15	> 15
O=C1c2ccccc2C(=O)c2c1cc(Sc1ccccc1Cl)c1nsnc21				> 15	> 15
Cc1ccc(C)c(Sc2cc3c(c4nsnc24)C(=O)c2ccccc2C3=O)c1				7.44	12
CCc1ccc(Sc2cc3c(c4nsnc24)C(=O)c2ccccc2C3=O)cc1				7.5	2.52
O=C1c2ccccc2C(=O)c2c1cc(Sc1cccc(Br)c1)c1nsnc21				12.4	10.7
Cc1ccc(Sc2cc3c(c4nsnc24)C(=O)c2ccccc2C3=O)cc1C				> 15	14.1
CC(C)(C)c1ccc(CSc2cc3c(c4nsnc24)C(=O)c2ccccc2C3=O)cc1				9.5	3.66
CCCSc1cc2c(c3nsnc13)C(=O)c1ccccc1C2=O				5.39	2.55
O=C1c2ccccc2C(=O)c2c1cc(Sc1cc(Cl)c(Cl)cc1Cl)c1nsnc21				> 15	> 15
Cc1ccc(Sc2cc3c(c4nsnc24)C(=O)c2ccccc2C3=O)cc1				> 15	> 15
O=C1c2ccccc2C(=O)c2c1cc(Sc1cccc(F)c1)c1nsnc21				8.82	12.7
O=C1c2ccccc2C(=O)c2c1cc(Sc1ccc(F)cc1)c1nsnc21				6.7	11.1
COc1ccccc1Sc1cc2c(c3nsnc13)C(=O)c1ccccc1C2=O				> 15	12.9
CC(C)c1ccc(Sc2cc3c(c4nsnc24)C(=O)c2ccccc2C3=O)cc1				> 15	13.8
O=C1c2ccccc2C(=O)c2c1cc(Sc1ccccc1F)c1nsnc21				> 15	7.64
